Experimental data gathered from unrelated publications.
Cell line: SW480
Effect on: cell growth or viability

Structure (SMILES)	test	setting	endpoint	result
COc1cc(Nc2nccc(-c3cnn4nc(OC)ccc34)n2)cc(C(F)(F)F)c1	ATP luminescence	–	IC50	720 nM
COc1cc([C@@H]2c3cc4c(cc3[C@@H](O[C@@H]3O[C@@H]5CO[C@@H](C)O[C@H]5[C@H](O)[C@H]3O)[C@H]3COC(=O)[C@H]23)OCO4)cc(OC)c1O	MTT	48 h	IC50	17100 nM
C=CCNC1=C2C[C@@H](C)C[C@H](OC)[C@H](O)[C@@H](C)/C=C(\C)[C@H](OC(N)=O)[C@@H](OC)/C=C\C=C(/C)C(=O)NC(=CC1=O)C2=O	MTT	–	IC50	657 nM
CC[C@H](C)C(=O)O[C@H]1C[C@@H](C)C=C2C=C[C@H](C)[C@H](CC[C@@H]3C[C@@H](O)CC(=O)O3)[C@H]21	SRB	72 h	IC50	8.85 µg/mL
COC1=C2C[C@@H](C)C[C@H](OC)[C@H](O)[C@@H](C)/C=C(\C)[C@H](OC(N)=O)[C@@H](OC)/C=C\C=C(/C)C(=O)NC(=CC1=O)C2=O	MTT	–	IC50	308 nM
O=C(O)C[C@H](O)C[C@H](O)/C=C/c1c(C2CC2)nc2ccccc2c1-c1ccc(F)cc1	SRB	72 h	IC50	32.3 µg/mL
CC(C)C[C@H](NC(=O)[C@H](Cc1ccccc1)NC(=O)c1cnccn1)B(O)O	ATP luminescence	–	IC50	8.6 nM
Cc1cc2c(cc1N1C(=O)c3cccc4c(CCCO)ccc(c34)C1=O)n(C)c(=O)n2C (racemic)	resazurin	–	GI50	> 10000 nM
